Here are results for 14 molecules from ChEMBL document CHEMBL1153986, “Novel approach for chemotype hopping based on annotated databases of chemically feasible fragments and a prospective case study: new melanin concentrating hormone antagonists” (J Med Chem, 2009).

The IC50 is the midpoint of a concentration-inhibition curve. The Ki is a measure of affinity in units of concentration, obtained from inhibition or displacement. The low end stands for a stronger hold on the target, the high end for a looser hold on the target.

Molecules are shown by their SMILES.

Assay [1] concerns the target T1, Melanin-concentrating hormone receptor 1 (Homo sapiens, UniProt Q99705). Nature of the assay: Antagonist activity at MCH1R. Type of assay: functional. An outline of the steps:
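MCH-1 receptor-expressing CHO cells seeded 24 h before (5000 cells/well), loaded with calcium assay kit containing 10 mM probenicide for 90 min at 37 °C, 5% CO2. Serial dilutions of compound added, 20 min at room temperature in the dark, then submaximal MCH challenge; intracellular calcium change recorded on FLIPR III.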

For assay [2], the target named is T1, Melanin-concentrating hormone receptor 1.
For assay [3] the target is unchanged. Nature of the assay: Antagonist activity at MCH1R by [35S]GTPgammaS binding assay. Format: functional.

T1 sequence (Q99705 whole entry): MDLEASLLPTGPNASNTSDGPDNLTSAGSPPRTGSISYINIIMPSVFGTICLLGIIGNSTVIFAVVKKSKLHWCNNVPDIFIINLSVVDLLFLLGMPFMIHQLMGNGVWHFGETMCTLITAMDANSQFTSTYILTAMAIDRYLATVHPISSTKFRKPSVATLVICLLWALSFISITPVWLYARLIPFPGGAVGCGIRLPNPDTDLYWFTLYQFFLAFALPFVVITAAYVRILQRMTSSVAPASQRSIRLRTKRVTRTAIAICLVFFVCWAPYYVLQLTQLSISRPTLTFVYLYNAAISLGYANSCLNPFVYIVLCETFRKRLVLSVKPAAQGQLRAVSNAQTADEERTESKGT

Regarding `CN(C)CCOc1ccc(-n2ccn(-c3ccc(Oc4ccccc4)cc3)c2=O)cc1`, the IC50 in assay [1] is greater than 100 nM.

In assay [1], `Cn1cc(CCN2CCCC2)c2ccc(-n3ccc4nc(-c5ccc(Cl)cc5)sc4c3=O)cc21` displayed a Ki of 3.16 nM.

`COc1cc(-n2ccnc(NCCc3ccccc3)c2=O)ccc1OCCN1CCCC1` had an IC50 in assay [2] of 45.7 nM.

As to `CC(C)N(C)c1nc2cc(-c3noc(COCc4ccc(Cl)cc4)n3)ccc2[nH]1`, the IC50 in assay [1] is 7 nM.

In assay [1], `O=c1cc(/C=C/c2ccccc2)ccn1-c1ccc(OCCN2CCCC2)cc1` returned an Activity of 1.5 nM.

For `COc1cc(-n2cnc3cc(-c4ccccc4)ccc3c2=O)ccc1OCCN1CCCC1`, the Activity in assay [1] worked out at 2.1 nM.

In turn, `COc1cc(-c2cnc3[nH]c(-c4ccc(Cl)cc4)cn3c2=O)ccc1OCCN1CCCC1` had a Ki in assay [1] of 77 nM. This lies in the double-digit nanomolar range.

Take `CN(C)CC1CCc2cc(NC(=O)c3ccc(-c4ccc(F)cc4)cc3)ccc2C1` (centres undefined): the half-maximal inhibitory concentration (IC50) in assay [3] came out at 19 nM.

In turn, `COc1cc(-n2ccnc(CCCc3ccccc3)c2=O)ccc1OCCN1CCCC1` gave an IC50 in assay [2] of 105 nM.

Regarding `C(=C\c1ccc(-c2nnc(CSCCOc3ccccc3)o2)cc1)/CN1CCCC1`, in assay [1], the Activity was found to be 1.9 nM.

Turning to `COc1cc(-n2nnc3cc(-c4ccc(Cl)cc4)sc3c2=O)ccc1N1CC[C@@H](O)C1`, the IC50 in assay [1] was greater than 5000 nM.

`COc1cc(-n2ccnc(OCCc3ccccc3)c2=O)ccc1OCCN1CCCC1` had an IC50 in assay [2] of 83.2 nM.

Regarding `CCN(CC)Cc1ccc2c(c1)CCC(N1CCN(CCc3ccc(F)cc3)CC1=O)C2` (centres undefined), affinity in assay [1] was put at a Ki of 3 nM.

`CN[C@@H]1CCN(c2ccc(-n3ccc4cc(-c5ccc(C(F)(F)F)cc5)sc4c3=O)cn2)C1` gave a Ki in assay [1] of 3.3 nM.
